Series [1] in a line: folding enthalpy; higher = less favourable; fluorescence melt of hairpins on a sequencing array, two-state fit. The conditions noted are these: sodium 0.088 M. An outline of the steps: (§1)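 Melting temperature and folding enthalpy were derived from bootstrapped two-state fits. The fitted temperatures were raised by 9.35 °C to agree with UV melts, and four replicates were combined by inverse variance. The underlying data were Cy3 fluorescence images of library hairpins, with annealed Cy3 and quencher oligos, on a sequenced MiSeq flow cell in 50 mM Na-HEPES pH 8.0, 25 mM NaCl, taken in 2.5 °C steps up to 60 °C, normalised to pre-quench Cy3 and to control constructs.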

Series [2] is described as follows: melting temperature; fluorescence melt of hairpins on a sequencing array, two-state fit, raised by 9.35 °C to match UV melts. The conditions noted are these: sodium 0.088 M. The method in brief: as §1

Consider GATCCTCCTGAGGATC ((((((....)))))), for which the folding enthalpy in series [1] is -41.2 kcal/mol. For the same sequence, in series [2], the Tm is 57.2 °C.

For GATCCTCGACAGGATC ((((((....)))))), the folding enthalpy in series [1] was -35.6 kcal/mol. Further, the Tm in series [2] was 48.5 °C.

In the case of GATCCTCGCAGGATC ((((((...)))))), the folding enthalpy in series [1] was -33.8 kcal/mol. Moreover, the Tm in series [2] was determined as 55.5 °C.

As for GATCCTCGGAAGGATC ((((((....)))))), the folding enthalpy in series [1] was -34.4 kcal/mol. In addition, the Tm in series [2] is 50.2 °C.

GATCCTCGGCAGGATC ((((((....)))))): the folding enthalpy in series [1] is -29.4 kcal/mol. For the same sequence, in series [2], the Tm turned out to be 49.7 °C.

For GATCCTCGGGAGGATC ((((((....)))))), the folding enthalpy in series [1] was -37.7 kcal/mol. In addition, in series [2], the Tm was found to be 56.1 °C.

For GATCCTCGTTAGGATC ((((((....)))))), in series [1], the folding enthalpy is -39.1 kcal/mol. For the same sequence, the Tm in series [2] was 51.7 °C.

Take GATCCTCTAAGGATC ((((((...)))))): the folding enthalpy in series [1] was -33.3 kcal/mol. The Tm in series [2] was found to be 54.3 °C.

Consider GATCCTCTGGAGGATC ((((((....)))))), for which the folding enthalpy in series [1] is -39.5 kcal/mol. For the same sequence, the Tm in series [2] came to 58.3 °C.

Turning to GATCCTCTTAAGGATC ((((((....)))))), the folding enthalpy in series [1] is -42.5 kcal/mol. The Tm in series [2] amounted to 52.9 °C.

Take GATCCTGACAGGATC ((((((...)))))): the folding enthalpy in series [1] is -38.9 kcal/mol. Moreover, the Tm in series [2] was 55.7 °C.

As to GATCCTGACTAGGATC ((((((....)))))), the folding enthalpy in series [1] was -43.3 kcal/mol. Moreover, in series [2], the Tm amounted to 56.7 °C.

On to GATCCTGAGAAGGATC ((((((....)))))), for which the folding enthalpy in series [1] is -40.2 kcal/mol. In addition, the Tm in series [2] is 57.6 °C.

For GATCCTGATCAGGATC ((((((....)))))), the folding enthalpy in series [1] is -39.8 kcal/mol. Besides, the Tm in series [2] worked out at 56.1 °C.

For the sequence GATCCTGCCAAGGATC ((((((....)))))), in series [1], the folding enthalpy was -38.6 kcal/mol. In addition, the Tm in series [2] was determined as 65.6 °C.

Turning to GATCCTGCCAGGATC ((((((...)))))), in series [1], the folding enthalpy was -34.7 kcal/mol. In addition, in series [2], the Tm is 56.6 °C.

GATCCTGCTAAGGATC ((((((....)))))): the folding enthalpy in series [1] was -46.2 kcal/mol. The Tm in series [2] is 63.2 °C.

Consider GATCCTGGAAACAGAATC (((.(((....))).))), for which the folding enthalpy in series [1] is -16.8 kcal/mol. In addition, the Tm in series [2] is 30.1 °C.

As for GATCCTGGAAACAGGACC (.(((((....))))).), in series [1], the folding enthalpy was -14.4 kcal/mol. In addition, the Tm in series [2] amounted to 40.1 °C.

For the sequence GATCCTGGGCAGGATC ((((((....)))))), in series [1], the folding enthalpy is -35.7 kcal/mol. In series [2], the Tm is 54.2 °C.

As for GATCCTGGGTAGGATC ((((((....)))))), in series [1], the folding enthalpy is -33.4 kcal/mol. For the same sequence, the Tm in series [2] amounted to 51.3 °C.

In the case of GATCCTGGTAGGATC ((((((...)))))), the folding enthalpy in series [1] is -32.6 kcal/mol. In series [2], the Tm was found to be 54.6 °C.

Take GATCCTGGTGAGGATC ((((((....)))))): in series [1], the folding enthalpy is -42.1 kcal/mol. For the same sequence, the Tm in series [2] turned out to be 52.5 °C.

Regarding GATCCTGTACAGGATC ((((((....)))))), the folding enthalpy in series [1] is -40.7 kcal/mol. Moreover, the Tm in series [2] worked out at 60.2 °C.

On to GATCCTGTGAAGGATC ((((((....)))))), for which, in series [1], the folding enthalpy was -35.4 kcal/mol. Also, in series [2], the Tm was 58.4 °C.

On to GATCCTGTTAGGATC ((((((...)))))), for which the folding enthalpy in series [1] is -38.1 kcal/mol. Besides, the Tm in series [2] was determined as 55.4 °C.

With GATCCTGTTTAGGATC ((((((....)))))), the folding enthalpy in series [1] is -44.3 kcal/mol. Also, the Tm in series [2] amounted to 52.6 °C.

On to GATCCTTAAGAGGATC ((((((....)))))), for which the folding enthalpy in series [1] is -38.1 kcal/mol. The Tm in series [2] came out at 50.9 °C.

With GATCCTTACCAGGATC ((((((....)))))), the folding enthalpy in series [1] was -33.6 kcal/mol. Moreover, the Tm in series [2] was determined as 52.1 °C.

Take GATCCTTAGAAGGATC ((((((....)))))): in series [1], the folding enthalpy was -33.8 kcal/mol. Moreover, the Tm in series [2] amounted to 50.2 °C.

On to GATCCTTAGTAGGATC ((((((....)))))), for which the folding enthalpy in series [1] is -35.8 kcal/mol. Besides, the Tm in series [2] worked out at 50.3 °C.
